Series [1] has as its system Dengue virus. The experiment in a line: Inhibition of Dengue virus RNA polymerase NS5 assessed as reduction in polyU formation at 20 uM by SDS-PAGE analysis.
Series [2] is described as follows: Lipophilicity, log P of the compound. Format: physicochemical. As to conditions: octanol/water.
Series [3] concerns Coxsackievirus A24. Description: Inhibition of Coxsackievirus A24 RNA polymerase 3D-POL assessed as reduction in uridylylated VPg level at 25 uM after 60 mins by SDS-PAGE analysis. An outline of the steps: (§1)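 Purified CVA24 3Dpol (1–2 µg) incubated at 30°C with 1 µg synthetic VPg, 0.5 µg polyA template, 10 µM UTP plus α-32P-UTP, and 0.5 mM Mn(II) acetate in 50 mM HEPES pH 7.5, 8% glycerol. Compounds were diluted from DMSO stocks in that buffer first. Reactions were stopped on ice, run on 16% urea Tris-Tricine SDS-PAGE, and VPgpU and VPgpolyU were phosphorimaged relative to DMSO or buffer controls.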

Series [4] concerns Coxsackievirus A24. The experiment in a line: Inhibition of Coxsackievirus A24 RNA polymerase 3D-POL assessed as reduction in VPgpolyU level at 25 uM after 60 mins by SDS-PAGE analysis. An outline of the steps:
as §1

Series [5] relates to Coxsackievirus A24. The experiment in a line: Inhibition of Coxsackievirus A24 RNA polymerase 3D-POL assessed as reduction in VPgpolyU level at 20 uM by SDS-PAGE analysis. An outline of the steps: as §1
Series [6] has as its system Coxsackievirus A24. The experiment in a line: Inhibition of Coxsackievirus A24 RNA polymerase 3D-POL assessed as reduction in uridylylated VPg level at 20 uM by SDS-PAGE analysis. An outline of the steps: as §1
The test system of series [7] is Dengue virus. Description: Inhibition of Dengue virus RNA polymerase NS5 assessed as reduction in polyU formation at 10 uM by SDS-PAGE analysis.
Series [8] has as its system Coxsackievirus A24. The experiment in a line: Inhibition of Coxsackievirus A24 RNA polymerase 3D-POL assessed as reduction in VPgpolyU level at 10 uM by SDS-PAGE analysis. An outline of the steps:
as §1

The test system of series [9] is Coxsackievirus A24. Description: Inhibition of Coxsackievirus A24 RNA polymerase 3D-POL assessed as reduction in uridylylated VPg level at 10 uM by SDS-PAGE analysis. An outline of the steps: as §1

The results in this text go back to ChEMBL document CHEMBL3745661, “Allosteric inhibitors of Coxsackie virus A24 RNA polymerase” (Bioorg Med Chem, 2016).

Active and inactive are the calls of the source. No cut-off for these calls is given here.

Regarding `Cn1c(=O)oc2cc(S(=O)(=O)Nc3ccccc3NC(=O)c3ccc(C(C)(C)C)cc3)ccc21`, the inhibition result with Dengue virus [1] was “inactive”. Moreover, the logP in series [2] was found to be 4.54.
Consider `c1ccc2c(c1)c1ccccc1c1nn3nnnc3nc21`, for which the inhibition entry with Coxsackievirus A24 [3] and in the series with Coxsackievirus A24 [4] was “inactive” throughout. For the same compound, the logP in [2] came to 3.16.
Take `O=S(=O)(c1ccccc1)N1CCN(C2c3ccccc3-c3ccccc32)CC1`: the inhibition result in the series on Coxsackievirus A24 [3] and in the series on Coxsackievirus A24 [4] was “inactive” throughout. In series [2], the logP turned out to be 4.26.
On to `O=C(NCc1nc2ccccc2s1)c1cc(F)cc2c1OCOC2`, for which the inhibition result in the series with Coxsackievirus A24 [3] and with Coxsackievirus A24 [4] was “inactive” each time. Further, in series [2], the logP was found to be 3.12.
In the case of `Cc1nc(-c2cnccn2)sc1C(=O)N1CCN(C2c3ccccc3-c3ccccc32)CC1`, the inhibition entry in the series on Coxsackievirus A24 [3] and with Coxsackievirus A24 [4] was “inactive” throughout. In addition, the logP in series [2] worked out at 3.86.
For `CCOc1ccc(Oc2ccc(NS(=O)(=O)c3ccc4c(c3)oc(=O)n4C)cc2)cc1`, the lipophilicity (logP) in [2] came out at 4.17.
The same measure, in the same setting: the value for `Cn1c(=O)oc2cc(S(=O)(=O)N(CCC(N)=O)c3ccccc3)ccc21` was 1.23.
In the case of `O=S(=O)(NCc1cc(F)cc2c1OCOC2)c1cccc2nonc12`, the inhibition entry in the series with Coxsackievirus A24 [3] and in the series on Coxsackievirus A24 [4] was “inactive” each time. The compound further returned a logP in series [2] of 2.2.
With `Cc1c(S(=O)(=O)N2CCN(C3c4ccccc4-c4ccccc43)CC2)cnn1-c1ccccc1`, the inhibition result in the series on Coxsackievirus A24 [3] and in the series with Coxsackievirus A24 [4] was “inactive” throughout. The log partition coefficient (logP) in series [2] was found to be 4.13.
Take `CC1=C(C(=O)N[n+]2cnc3cccc(F)c3c2N)Sc2ccccc2N1`: the inhibition result in the series with Coxsackievirus A24 [3] and in the series with Coxsackievirus A24 [4] was “inactive” throughout. This compound also showed a lipophilicity (logP) in [2] of -0.39.
Consider `Cc1noc(C)c1-c1nc(CN2C(=O)c3ccccc3S2(=O)=O)no1`, for which the inhibition result in the series with Coxsackievirus A24 [3] and in the series with Coxsackievirus A24 [4] was “inactive” throughout. In addition, the logP in series [2] came to 0.51.
As for `CCN(c1ccccc1)S(=O)(=O)c1ccc2[nH]c(=O)oc2c1`, in the series with Dengue virus [1], the inhibition entry was “inactive”. Moreover, the logP in series [2] was 3. The inhibition result with Coxsackievirus A24 [5] and in the series on Coxsackievirus A24 [6] was “Active” in each case.
As to `N#Cc1ccc(N2CCN(S(=O)(=O)c3cccc4nonc34)CC2)cc1`, the inhibition entry in the series with Coxsackievirus A24 [3] and in the series with Coxsackievirus A24 [4] was “inactive” in each case. The compound also returned a logP in [2] of 2.51.
With `COc1ccc(-c2nc3cc4c(cc3o2)Oc2ccccc2N4)cc1`, the inhibition result in the series on Coxsackievirus A24 [3] and in the series on Coxsackievirus A24 [4] was “inactive” in each case. Further, the logP in [2] is 5.09.
As to `O=C1/C(=C/c2ccc3c(c2)OCO3)CCC/C1=C\c1ccc2c(c1)OCO2`, the inhibition entry in the series with Coxsackievirus A24 [3] and in the series on Coxsackievirus A24 [4] was “inactive” in each case. The compound also showed a lipophilicity (logP) in [2] of 4.75.
Turning to `Cn1c(=O)oc2cc(S(=O)(=O)Nc3ccccc3Oc3ccccc3Cl)ccc21`, the lipophilicity (logP) in series [2] was 4.32.
With `O=C(NNc1cc(C(F)(F)F)nc2ccccc12)Nc1cccc(Cl)c1`, the inhibition result with Coxsackievirus A24 [3] and in the series with Coxsackievirus A24 [4] was “inactive” each time. The same compound returned a logP in [2] of 5.14.
For the compound `O=C1c2ccccc2S(=O)(=O)N1CCS(=O)(=O)c1ccc(Cl)cc1Cl`, the inhibition entry in the series on Coxsackievirus A24 [3] and with Coxsackievirus A24 [4] was “inactive” each time. For the same compound, in [2], the logP turned out to be 2.69.
As to `Cn1c(=O)oc2cc(S(=O)(=O)Nc3cccc4cccnc34)ccc21`, in series [2], the logP was 1.94.
In turn, `Cn1c(=O)oc2cc(S(=O)(=O)Nc3ccccc3Sc3ccccc3)ccc21` registered a logP in series [2] of 3.91.
On to `N#Cc1ccc(S(=O)(=O)N2CCNC(=O)[C@H]2CC(=O)Nc2cc(Cl)ccc2Cl)cc1`, for which the inhibition entry with Coxsackievirus A24 [3] and in the series with Coxsackievirus A24 [4] was “inactive” each time. In series [2], the logP is 3.54.
For the compound `COC(=O)c1cc(=O)c2cc(NC(=O)c3ccc(OC(F)(F)F)cc3)ccc2[nH]1`, the inhibition result in the series with Coxsackievirus A24 [3] and with Coxsackievirus A24 [4] was “inactive” throughout. The lipophilicity (logP) in [2] came out at 2.78.
With `O=C1c2ccccc2S(=O)(=O)N1C[C@@H]1CC(c2ccccc2Cl)=NO1`, the inhibition result in the series with Coxsackievirus A24 [3] and in the series on Coxsackievirus A24 [4] was “inactive” each time. The logP in [2] amounted to 2.71.
On to `O=C(CSc1nc2ccccc2o1)N1c2ccccc2Sc2ccccc21`, for which the inhibition entry in the series with Coxsackievirus A24 [3] and in the series on Coxsackievirus A24 [4] was “inactive” throughout. Moreover, the logP in series [2] was 6.09.
Turning to `O=S(=O)(NNc1cnc2ccccc2n1)c1ccccc1C(F)(F)F`, the inhibition entry in the series on Coxsackievirus A24 [3] and with Coxsackievirus A24 [4] was “inactive” throughout. Further, the logP in series [2] came out at 3.23.
For `C/C(=N/Nc1nnc(-c2ccccc2)c(-c2ccccc2)n1)c1ccco1`, the inhibition entry in the series with Coxsackievirus A24 [3] and in the series on Coxsackievirus A24 [4] was “inactive” throughout. In addition, in [2], the logP was found to be 4.36.
Consider `O=S(=O)(NC1CCCc2ccccc21)c1cccc2nonc12` (configuration not stated), for which the inhibition entry in the series with Coxsackievirus A24 [3] and in the series with Coxsackievirus A24 [4] was “inactive” in each case. Also, the logP in [2] is 3.28.
With `O=C(Nc1ccc(OC(F)(F)F)cc1)N1CCN(c2ncccn2)CC1`, the inhibition entry in the series with Coxsackievirus A24 [3] and in the series with Coxsackievirus A24 [4] was “inactive” in each case. Besides, the logP in series [2] stood at 2.96.
On to `O=C(Nc1ccccc1)Nc1ccc(Oc2cccc(C(F)(F)F)c2)nc1`, for which the inhibition entry with Coxsackievirus A24 [3] and in the series on Coxsackievirus A24 [4] was “inactive” throughout. The same compound showed a logP in [2] of 5.04.
Regarding `O=c1[nH]c2ccc(S(=O)(=O)Nc3cccc(F)c3)cc2o1`, the inhibition entry with Dengue virus [7] was “inactive”. In addition, the logP in series [2] worked out at 2.06. In addition, the inhibition entry with Coxsackievirus A24 [8] and in the series on Coxsackievirus A24 [9] was “Active” each time.
As for `O=C(Nc1ccc2oc3ncccc3c(=O)c2c1)c1ccc([N+](=O)[O-])cc1`, the inhibition result in the series on Coxsackievirus A24 [3] and in the series on Coxsackievirus A24 [4] was “inactive” in each case. The compound also displayed a logP in series [2] of 3.5.
With `C[C@@H](CS(=O)(=O)Nc1ccc2c(c1)oc(=O)n2C)c1ccccc1`, the log partition coefficient (logP) in [2] worked out at 3.06.
Turning to `COC(=O)Nc1nc2cc(-c3nnc(O)c4ccccc34)ccc2[nH]1`, the inhibition result in the series on Coxsackievirus A24 [3] and with Coxsackievirus A24 [4] was “inactive” each time. The compound further yielded a logP in [2] of 2.53.
In the case of `CC(C)COc1ccc(NS(=O)(=O)c2ccc3c(c2)oc(=O)n3C)cc1Cl`, in series [2], the lipophilicity (logP) was found to be 3.77.
`c1ccc2c(c1)Nc1nc3ccccc3nc1O2`: the inhibition result with Coxsackievirus A24 [3] and with Coxsackievirus A24 [4] was “inactive” each time. Besides, the lipophilicity (logP) in series [2] was found to be 3.46.
